Data as given in ChEMBL document CHEMBL1147823, “Conformationally constrained analogues of diacylglycerol. 26. Exploring the chemical space surrounding the C1 domain of protein kinase C with DAG-lactones containing aryl groups at the sn-1 and sn-2 positions” (J Med Chem, 2006).

Legend:
[1] = molecular target: Protein kinase C alpha type (Homo sapiens, UniProt P17252); experiment: Displacement of [20-3H]PDBU from recombinant PKCalpha in presence of phosphatidylserine
In short: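 Competition binding with recombinant single-isozyme PKC-α as the target enzyme. Each ligand's ability to displace bound [20-³H]phorbol 12,13-dibutyrate was measured in the presence of phosphatidylserine. Ki values were derived from the competition, and both E- and Z-isomers were assayed.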

[2] = molecular target: T1, Protein kinase C delta type (Homo sapiens, UniProt Q05655); experiment: Ratio of binding affinity to PKCdeltaC1b in presence to absence of phospholipid
Target sequence in this assay (Q05655 whole entry, looked up): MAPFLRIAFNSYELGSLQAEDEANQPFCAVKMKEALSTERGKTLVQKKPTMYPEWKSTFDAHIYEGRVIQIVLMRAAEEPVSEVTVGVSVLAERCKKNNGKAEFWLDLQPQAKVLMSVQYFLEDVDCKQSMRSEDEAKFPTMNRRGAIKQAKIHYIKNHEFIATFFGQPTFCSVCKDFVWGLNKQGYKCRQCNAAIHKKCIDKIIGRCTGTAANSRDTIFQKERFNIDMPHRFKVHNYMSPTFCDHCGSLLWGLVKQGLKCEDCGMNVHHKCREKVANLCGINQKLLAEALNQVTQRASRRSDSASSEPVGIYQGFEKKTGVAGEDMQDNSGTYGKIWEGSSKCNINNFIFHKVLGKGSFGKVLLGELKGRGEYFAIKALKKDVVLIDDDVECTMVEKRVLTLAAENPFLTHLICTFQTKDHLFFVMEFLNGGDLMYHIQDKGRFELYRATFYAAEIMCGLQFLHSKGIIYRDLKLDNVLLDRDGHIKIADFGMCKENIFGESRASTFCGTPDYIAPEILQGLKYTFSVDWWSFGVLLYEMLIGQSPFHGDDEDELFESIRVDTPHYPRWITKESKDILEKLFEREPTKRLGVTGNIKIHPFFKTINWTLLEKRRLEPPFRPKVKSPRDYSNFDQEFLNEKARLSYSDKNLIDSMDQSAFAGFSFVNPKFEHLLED

[3] = molecular target: T1, Protein kinase C delta type; experiment: Binding affinity to PKCdeltaC1b in absence of phospholipid
Target sequence in this assay (Q05655 whole entry): as the sequence (Q05655 whole entry, looked up) above

[4] = molecular target: T1, Protein kinase C delta type; experiment: Binding affinity to PKCdeltaC1b in presence of phospholipid
Target sequence in this assay (Q05655 whole entry): as the sequence (Q05655 whole entry, looked up) above

| Structure (SMILES) | Ki [1] [µM] | other results |
| --- | --- | --- |
| COc1ccc(C(=O)OCC2(CO)C/C(=C/CC(C(C)C)C(C)C)C(=O)O2)cc1 (stereo unspecified) | 0.018 |  |
| CC(C)C(C/C=C1\CC(CO)(COC(=O)C2CCCCC2)OC1=O)C(C)C (stereo unspecified) | 0.01 |  |
| COc1ccccc1C(=O)OCC1(CO)C/C(=C/CC(C(C)C)C(C)C)C(=O)O1 (stereo unspecified) | 0.023 |  |
| CC(C)C(CC(=O)OCC1(CO)C/C(=C\CCc2ccccc2)C(=O)O1)C(C)C (stereo unspecified) | 0.009 |  |
| CC(C)C(C/C=C1/CC(CO)(COC(=O)c2ccccc2)OC1=O)C(C)C (stereo unspecified) | 0.016 |  |
| CC(C)C(C/C=C1/CC(CO)(COC(=O)c2ccc(O)cc2)OC1=O)C(C)C (stereo unspecified) | 0.983 |  |
| COc1cccc(C(=O)OCC2(CO)C/C(=C/CC(C(C)C)C(C)C)C(=O)O2)c1 (stereo unspecified) | 0.024 |  |
| CCCCCCC/C=C1\CC(CO)(COC(=O)CCc2ccccc2)OC1=O (stereo unspecified) | 0.018 |  |
| COc1cccc(C(=O)OCC2(CO)C/C(=C\CC(C(C)C)C(C)C)C(=O)O2)c1 (stereo unspecified) | 0.039 |  |
| CC(C)C(CC(=O)OCC1(CO)C/C(=C\c2cccc(O)c2)C(=O)O1)C(C)C (stereo unspecified) | 0.017 |  |
| CCCCCC/C=C1\CC(CO)(COC(=O)CCCc2ccccc2)OC1=O (stereo unspecified) | 0.027 |  |
| COc1ccc(C(=O)OCC2(CO)C/C(=C\CC(C(C)C)C(C)C)C(=O)O2)cc1 (stereo unspecified) | 0.036 |  |
| CCCCCCCCC/C=C1\CC(CO)(COC(=O)c2ccccc2)OC1=O (stereo unspecified) | 0.014 |  |
| CCCCCC/C=C1/CC(CO)(COC(=O)CCCc2ccccc2)OC1=O (stereo unspecified) | 0.017 |  |
| CCCCCCCCC/C=C1/CC(CO)(COC(=O)c2ccccc2)OC1=O (stereo unspecified) | 0.009 |  |
| COc1cccc(/C=C2\CC(CO)(COC(=O)CC(C(C)C)C(C)C)OC2=O)c1 (stereo unspecified) | 0.012 |  |
| CC(C)C(C/C=C1/CC(CO)(COC(=O)c2ccccc2O)OC1=O)C(C)C (stereo unspecified) | 0.03 |  |
| COc1ccccc1C(=O)OCC1(CO)C/C(=C\CC(C(C)C)C(C)C)C(=O)O1 (stereo unspecified) | 0.073 |  |

| Structure (SMILES) | Ki [1] [µM] | other results |
| --- | --- | --- |
| CCCCCCCC/C=C1/CC(CO)(COC(=O)Cc2ccccc2)OC1=O (stereo unspecified) | 0.045 |  |
| CCCCCCCCC/C=C1\CC(CO)(COC(=O)C2CCCCC2)OC1=O (stereo unspecified) | 0.009 |  |
| CC(C)C(C/C=C1\CC(CO)(COC(=O)c2ccccc2O)OC1=O)C(C)C (stereo unspecified) | 0.067 |  |
| COc1ccccc1/C=C1\CC(CO)(COC(=O)CC(C(C)C)C(C)C)OC1=O (stereo unspecified) | 0.016 |  |
| CC(C)C(C/C=C1\CC(CO)(COC(=O)c2ccccc2)OC1=O)C(C)C (stereo unspecified) | 0.028 |  |
| CC(C)C(C/C=C1\CC(CO)(COC(=O)c2cccc(O)c2)OC1=O)C(C)C (stereo unspecified) | 0.67 |  |
| CCCCCCC/C=C1/CC(CO)(COC(=O)CCc2ccccc2)OC1=O (stereo unspecified) | 0.014 |  |
| CC(C)C(CC(=O)OCC1(CO)C/C(=C\c2ccccc2O)C(=O)O1)C(C)C (stereo unspecified) | 0.022 |  |
| CC(C)C(C/C=C1/CC(CO)(COC(=O)c2cccc(O)c2)OC1=O)C(C)C (stereo unspecified) | 0.406 |  |
| CC(C)C(CC(=O)OCC1(CO)C/C(=C\Cc2ccccc2)C(=O)O1)C(C)C (stereo unspecified) | 0.014 |  |
| COc1ccc(/C=C2\CC(CO)(COC(=O)CC(C(C)C)C(C)C)OC2=O)cc1 (stereo unspecified) | 0.007 |  |
| CC(C)C(CC(=O)OCC1(CO)C/C(=C\c2ccccc2)C(=O)O1)C(C)C (stereo unspecified) | 0.012 |  |
| CC(C)C(C/C=C1/CC(CO)(COC(=O)C2CCCCC2)OC1=O)C(C)C (stereo unspecified) | 0.008 |  |
| CCCCCCCC/C=C1\CC(CO)(COC(=O)Cc2ccccc2)OC1=O (stereo unspecified) | 0.044 |  |
| CCCCCCCCC/C=C1/CC(CO)(COC(=O)C2CCCCC2)OC1=O (stereo unspecified) | 0.005 |  |
| CC(C)C(C/C=C1\CC(CO)(COC(=O)c2ccc(O)cc2)OC1=O)C(C)C (stereo unspecified) | 2.4 | Ratio Ki [2]: 17; Ki [3]: 16.9 µM; Ki [4]: 0.98 µM |
| CC(C)C(CC(=O)OCC1(CO)C/C(=C\c2ccc(O)cc2)C(=O)O1)C(C)C (stereo unspecified) | 0.019 | Ratio Ki [2]: 121; Ki [3]: 0.17 µM; Ki [4]: 0.0014 µM |
